In article PMC5615155 (Toxicology Reports, 2017):
Several values for one entry are separate records, joined by “and”; a condition that tells them apart may be missing. Equal entries are not always repeated. Entries after “also recorded” stand apart in the source; their conditions may differ.

Legend:
[1] = target: CYP2C9 (Homo sapiens, UniProt P11712); experiment: CYP inhibition, spectrofluorimetric; assay type: biochemical; conditions: recombinant human CYP2C9 expressed in insect Sf9 cells
In short: (§1)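 Inhibition was assayed with recombinant human CYP isoforms expressed in insect Sf9 cells. Turnover of spectrofluorimetric substrates was read by fluorescence. Test compound was tested at a single concentration of 10 μM.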

[2] = target: CYP2D6 (Homo sapiens, UniProt P10635); experiment: CYP inhibition, spectrofluorimetric; assay type: biochemical; conditions: recombinant human CYP2D6 expressed in insect Sf9 cells
Sequence of CYP2D6 (P10635 whole entry): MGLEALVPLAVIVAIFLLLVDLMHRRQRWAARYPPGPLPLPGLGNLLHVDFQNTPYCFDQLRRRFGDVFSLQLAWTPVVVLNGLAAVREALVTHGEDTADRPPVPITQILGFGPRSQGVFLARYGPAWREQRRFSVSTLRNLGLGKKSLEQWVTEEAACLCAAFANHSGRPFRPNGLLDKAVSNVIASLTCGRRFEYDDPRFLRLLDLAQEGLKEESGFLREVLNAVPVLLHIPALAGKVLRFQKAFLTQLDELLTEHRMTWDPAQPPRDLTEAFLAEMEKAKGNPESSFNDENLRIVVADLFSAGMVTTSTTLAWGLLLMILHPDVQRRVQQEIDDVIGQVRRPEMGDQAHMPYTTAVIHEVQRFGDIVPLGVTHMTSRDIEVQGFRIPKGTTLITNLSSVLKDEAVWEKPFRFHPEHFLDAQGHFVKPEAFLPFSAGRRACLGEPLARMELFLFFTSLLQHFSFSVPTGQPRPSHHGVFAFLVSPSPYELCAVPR
In short: as §1

[3] = tested on: 68 receptor binding assays for GPCRs, ion channels, nuclear receptors, transporters; experiment: receptor lead profiling panel; conditions: 10 μM
[4] = target: hERG (Homo sapiens, UniProt Q12809); experiment: hERG electrophysiology; assay type: cell-based
Sequence of hERG (Q12809 whole entry): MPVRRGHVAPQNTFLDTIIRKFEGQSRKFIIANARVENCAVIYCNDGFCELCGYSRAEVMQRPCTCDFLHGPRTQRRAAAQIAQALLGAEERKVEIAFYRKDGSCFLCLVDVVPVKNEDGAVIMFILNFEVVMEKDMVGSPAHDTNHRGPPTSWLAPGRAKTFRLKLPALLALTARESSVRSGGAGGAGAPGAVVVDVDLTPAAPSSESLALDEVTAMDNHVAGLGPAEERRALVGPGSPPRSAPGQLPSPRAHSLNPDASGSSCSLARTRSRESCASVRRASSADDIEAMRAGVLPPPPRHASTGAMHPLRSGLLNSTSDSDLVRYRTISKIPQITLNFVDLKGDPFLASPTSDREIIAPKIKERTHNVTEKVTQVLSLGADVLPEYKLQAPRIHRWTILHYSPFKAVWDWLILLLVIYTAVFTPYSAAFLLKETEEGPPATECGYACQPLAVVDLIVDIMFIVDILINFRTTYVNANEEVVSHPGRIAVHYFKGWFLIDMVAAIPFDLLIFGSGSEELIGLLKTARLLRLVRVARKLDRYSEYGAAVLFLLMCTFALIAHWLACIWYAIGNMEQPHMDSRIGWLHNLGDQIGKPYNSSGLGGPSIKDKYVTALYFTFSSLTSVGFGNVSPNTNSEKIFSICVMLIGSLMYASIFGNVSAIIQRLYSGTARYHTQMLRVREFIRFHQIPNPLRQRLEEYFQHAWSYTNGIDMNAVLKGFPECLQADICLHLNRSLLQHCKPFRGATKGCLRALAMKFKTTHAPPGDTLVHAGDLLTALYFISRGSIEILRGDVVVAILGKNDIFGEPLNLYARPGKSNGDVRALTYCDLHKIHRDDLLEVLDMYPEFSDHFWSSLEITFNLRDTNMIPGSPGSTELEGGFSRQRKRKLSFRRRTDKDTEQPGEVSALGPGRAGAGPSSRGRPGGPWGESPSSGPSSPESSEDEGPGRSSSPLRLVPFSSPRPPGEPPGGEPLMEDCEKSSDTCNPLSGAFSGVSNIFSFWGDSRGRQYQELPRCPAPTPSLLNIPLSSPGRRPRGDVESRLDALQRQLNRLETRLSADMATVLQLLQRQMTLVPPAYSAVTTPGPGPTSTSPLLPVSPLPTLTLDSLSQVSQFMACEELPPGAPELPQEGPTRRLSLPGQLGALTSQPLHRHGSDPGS

[5] = in vitro microsomal metabolism; assay type: in vitro ADME, human; conditions: 10 μM, 0.5 mg/mL, +NADPH, 120 min
[6] = in vitro microsomal metabolism; assay type: in vitro ADME, Sprague-Dawley rat; conditions: 10 μM, 0.5 mg/mL, +NADPH, 120 min
[7] = excretion in feces and urine; assay type: in vivo, Sprague-Dawley rats
[8] = tested on: S. typhimurium strains TA98, TA100, TA1535, TA1537; experiment: bacterial reverse mutation test; assay type: cell-based
In short: (§2)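 GLP plate-incorporation Ames test per OECD 471 with S. typhimurium TA98, TA100, TA1535, TA1537 and E. coli WP2 uvrA, ± Aroclor 1254-induced male rat liver S9. An initial toxicity-mutation phase (1.5–5000 μg/plate) set the range for the confirmatory assay at 100, 333, 1000, 3333 and 5000 μg/plate. Negative and positive controls were included. Toxicity and precipitate were noted.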

[9] = tested on: E. coli strain WP2 uvrA; experiment: bacterial reverse mutation test; assay type: cell-based; conditions: 100–5000 μg/plate, plate incorporation, ±S9
In short: as §2

[10] = cited from earlier work
[11] = 13-week dietary toxicity study; assay type: in vivo, CD [Crl:CD(SD)] rats
[12] = definitive developmental toxicity study; assay type: in vivo, Crl:CD(SD) rats
In short: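 For the definitive developmental toxicity study, bred female Sprague-Dawley rats, 25/group, were given the sulfate salt of the test compound by oral gavage at 250, 500 or 1000 mg/kg bw/day, with a control group. Per litter, corpora lutea, implantation sites, pre- and post-implantation loss, live and dead fetuses, resorptions (early/late), fetal sex and fetal body weight were recorded.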

[13] = 140 mg/kg bw/day females, p < 0.05

Sequence of CYP2C9 (P11712 whole entry, canonical isoform): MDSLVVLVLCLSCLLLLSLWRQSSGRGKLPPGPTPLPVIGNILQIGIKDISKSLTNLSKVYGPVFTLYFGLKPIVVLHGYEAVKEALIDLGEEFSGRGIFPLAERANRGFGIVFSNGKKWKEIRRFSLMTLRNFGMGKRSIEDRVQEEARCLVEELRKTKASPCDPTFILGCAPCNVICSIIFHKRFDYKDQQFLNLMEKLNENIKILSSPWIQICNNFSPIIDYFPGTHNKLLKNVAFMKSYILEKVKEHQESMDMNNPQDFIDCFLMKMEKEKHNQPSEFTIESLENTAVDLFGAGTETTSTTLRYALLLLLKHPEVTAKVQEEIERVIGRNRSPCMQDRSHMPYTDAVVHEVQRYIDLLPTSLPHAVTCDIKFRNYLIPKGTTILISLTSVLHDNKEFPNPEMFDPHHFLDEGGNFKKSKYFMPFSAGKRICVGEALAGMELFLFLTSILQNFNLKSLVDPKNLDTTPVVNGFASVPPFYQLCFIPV

SMILES: Cc1cc(C(=O)NC(C)(C)COc2cccc3c2C(N)=NS(=O)(=O)N3)cc(C)n1 [S2218, N-(1-((4-amino-2,2-dioxido-1H-benzo[c][1,2,6]thiadiazin-5-yl)oxy)-2-methylpropan-2-yl)-2,6-dimethylisonicotinamide]
- inhibition at 10 μM [1]: ≤ 7%
- inhibition at 10 μM [2]: ≤ 7%
- inhibition or stimulation in lead profiling receptor screen [3]: < 50%
- inhibition at 10 μM [4]: < 10%
- % MS (EIC) peak area of parent relative to time 0 [5]: 98.4 ± 0.4%
- % MS (EIC) peak area of parent relative to time 0 [6]: 96.5 ± 0.4%
- % Recovery of S2218 ([7]; feces + urine, female, 0–72 h): 90.0% and 90.0 ± 7.5%
- % Recovery of S2218 ([7]; feces + urine, male, 0–72 h): 82.1% and 82.1 ± 15.4%
- % Recovery of S2218 ([7]; feces + urine, overall (M+F), 0–72 h): 86.07%
- % Recovery of S2218 ([7]; feces, female, 0–24 h): 82.19% and 82.19 ± 10.89%
- % Recovery of S2218 ([7]; feces, female, 0–72 h): 89.79% and 89.79 ± 7.63%
- % Recovery of S2218 ([7]; feces, female, 24–48 h): 7.504 ± 6.517%
- % Recovery of S2218 ([7]; feces, female, 48–72 h): 0.152 ± 0.062%
- % Recovery of S2218 ([7]; feces, male, 0–24 h, S8069 10 mg/kg bw oral): 76.68% and 76.68 ± 13.82%
- % Recovery of S2218 ([7]; feces, male, 0–72 h): 82.08% and 82.08 ± 15.35%
- % Recovery of S2218 ([7]; feces, male, 24–48 h): 5.247 ± 4.432%
- % Recovery of S2218 ([7]; feces, male, 48–72 h): 0.298 ± 0.225%
- % Recovery of S2218 ([7]; urine, female, 0–24 h): 0.202 ± 0.216%
- % Recovery of S2218 ([7]; urine, female, 0–72 h): 0.230% and 0.230 ± 0.252%
- % Recovery of S2218 ([7]; urine, female, 24–48 h): 0.020 ± 0.027%
- % Recovery of S2218 ([7]; urine, female, 48–72 h): 0.008 ± 0.010%
- % Recovery of S2218 ([7]; urine, male, 0–24 h): 0.036 ± 0.025%
- % Recovery of S2218 ([7]; urine, male, 0–72 h): 0.044% and 0.044 ± 0.022%
- % Recovery of S2218 ([7]; urine, male, 24–48 h): 0.007 ± 0.004%
- % Recovery of S2218 ([7]; urine, male, 48–72 h): 0.001 ± 0.001%
- % Recovery of S2218 ([7]; urine, overall (M+F), 0–72 h): 0.137%
- Reverse mutation (in vitro), result ([8]; 100–5000 μg/plate, plate incorporation, ±S9): not found to be mutagenic; also recorded: Negative
- cytotoxicity (background lawn / revertant colonies) ([8]; all tester strains, ±S9, up to 5000 μg per plate): No cytotoxicity
- concentration at which precipitate was observed ([8]; confirmatory mutagenicity assay): ≥ 3333 μg per plate
- concentration at which precipitate was observed ([8]; initial toxicity-mutation assay): 5000 μg per plate
- Reverse mutation (in vitro), result [9]: not mutagenic; also recorded: Negative
- photostability to UV light vs S6973 and S617 [10]: significantly improved photostability

SMILES: Cc1cc(C(=O)NC(C)(C)COc2cccc3c2C(N)=NS(=O)(=O)N3)cc(C)n1.O=S(=O)(O)O [S8069]
- pituitary/brain weight decrease vs control ([11]; 140 mg/kg bw/day females, p < 0.01): 17.7%
- kidney/brain weight decrease vs control [11, 13]: 8.1%
- liver/brain weight decrease vs control [11, 13]: 9.8%
- pituitary gland mean absolute weight decrease vs control [11, 13]: 15.1%
- pituitary/body weight decrease vs control [11, 13]: 14.6%
- brain weight increase relative to control ([11]; 140 mg/kg bw/day females, p > 0.05): 3.4%
- Findings ([11]; 30, 70, 140 mg/kg bw/day food ad-mix): No test-article related findings
- margin of safety (NOAEL 140 mg/kg bw/day vs PADI 47 μg/kg bw/day) ([11]; rat, in vivo): > 2975 fold
- Corpora Lutea ([12]; 250 mg/kg bw/d, Mean): 15.1
- Dead Fetuses ([12]; 250 mg/kg bw/d, Mean): 0.0
- Fetal Wt. ([12]; 250 mg/kg bw/d, Mean): 5.9 g
- Fetuses, Sex F ([12]; 250 mg/kg bw/d, Mean): 7.2
- Fetuses, Sex M ([12]; 250 mg/kg bw/d, Mean): 6.6
- Implant. Sites ([12]; 250 mg/kg bw/d, Mean): 14.8
- Post-Implant. Loss ([12]; 250 mg/kg bw/d, Mean): 1.0
- Pre-Implant. Loss ([12]; 250 mg/kg bw/d, Mean): 0.4
- Resorptions, Early ([12]; 250 mg/kg bw/d, Mean): 1.0
- Resorptions, Late ([12]; 250 mg/kg bw/d, Mean): 0.0
- Viable Fetuses ([12]; 250 mg/kg bw/d, Mean): 13.8
- Corpora Lutea ([12]; 250 mg/kg bw/d, Total): 363
- Dead Fetuses ([12]; 250 mg/kg bw/d, Total): 0
- Fetuses, Sex F ([12]; 250 mg/kg bw/d, Total): 173
- Fetuses, Sex M ([12]; 250 mg/kg bw/d, Total): 158
- Implant. Sites ([12]; 250 mg/kg bw/d, Total): 354
- Post-Implant. Loss ([12]; 250 mg/kg bw/d, Total): 23
- Pre-Implant. Loss ([12]; 250 mg/kg bw/d, Total): 9
- Resorptions, Early ([12]; 250 mg/kg bw/d, Total): 23
- Resorptions, Late ([12]; 250 mg/kg bw/d, Total): 0
- Viable Fetuses ([12]; 250 mg/kg bw/d, Total): 331
- Corpora Lutea ([12]; 500 mg/kg bw/d, Mean): 16.1
- Dead Fetuses ([12]; 500 mg/kg bw/d, Mean): 0.0
- Fetal Wt. ([12]; 500 mg/kg bw/d, Mean): 5.6 g
- Fetuses, Sex F ([12]; 500 mg/kg bw/d, Mean): 8.2
- Fetuses, Sex M ([12]; 500 mg/kg bw/d, Mean): 6.6
- Implant. Sites ([12]; 500 mg/kg bw/d, Mean): 15.4
- Post-Implant. Loss ([12]; 500 mg/kg bw/d, Mean): 0.7
- Pre-Implant. Loss ([12]; 500 mg/kg bw/d, Mean): 0.7
- Resorptions, Early ([12]; 500 mg/kg bw/d, Mean): 0.7
- Resorptions, Late ([12]; 500 mg/kg bw/d, Mean): 0.0
- Viable Fetuses ([12]; 500 mg/kg bw/d, Mean): 14.7
- Corpora Lutea ([12]; 500 mg/kg bw/d, Total): 370
- Dead Fetuses ([12]; 500 mg/kg bw/d, Total): 0
- Fetuses, Sex F ([12]; 500 mg/kg bw/d, Total): 188
- Fetuses, Sex M ([12]; 500 mg/kg bw/d, Total): 151
- Implant. Sites ([12]; 500 mg/kg bw/d, Total): 355
- Post-Implant. Loss ([12]; 500 mg/kg bw/d, Total): 16
- Pre-Implant. Loss ([12]; 500 mg/kg bw/d, Total): 15
- Resorptions, Early ([12]; 500 mg/kg bw/d, Total): 16
- Resorptions, Late ([12]; 500 mg/kg bw/d, Total): 0
- Viable Fetuses ([12]; 500 mg/kg bw/d, Total): 339
- malformations, fetuses (litters) ([12]; 500 mg/kg bw/day): 4(4)
- skeletal malformations, fetuses (litters) ([12]; 500 mg/kg bw/day): 3(3)
- visceral malformations, fetuses (litters) ([12]; 500 mg/kg bw/day): 3(3)
- Corpora Lutea ([12]; 1000 mg/kg bw/d, Mean): 15.1
- Dead Fetuses ([12]; 1000 mg/kg bw/d, Mean): 0.0
- Fetal Wt. ([12]; 1000 mg/kg bw/d, Mean): 5.6 g
- Fetuses, Sex F ([12]; 1000 mg/kg bw/d, Mean): 7.0
- Fetuses, Sex M ([12]; 1000 mg/kg bw/d, Mean): 7.3
- Implant. Sites ([12]; 1000 mg/kg bw/d, Mean): 14.6
- Post-Implant. Loss ([12]; 1000 mg/kg bw/d, Mean): 0.3
- Pre-Implant. Loss ([12]; 1000 mg/kg bw/d, Mean): 0.6
- Resorptions, Early ([12]; 1000 mg/kg bw/d, Mean): 0.3
- Resorptions, Late ([12]; 1000 mg/kg bw/d, Mean): 0.0
- Viable Fetuses ([12]; 1000 mg/kg bw/d, Mean): 14.3
- Corpora Lutea ([12]; 1000 mg/kg bw/d, Total): 348
- Dead Fetuses ([12]; 1000 mg/kg bw/d, Total): 0
- Fetuses, Sex F ([12]; 1000 mg/kg bw/d, Total): 160
- Fetuses, Sex M ([12]; 1000 mg/kg bw/d, Total): 168
- Implant. Sites ([12]; 1000 mg/kg bw/d, Total): 335
- Post-Implant. Loss ([12]; 1000 mg/kg bw/d, Total): 7
- Pre-Implant. Loss ([12]; 1000 mg/kg bw/d, Total): 13
- Resorptions, Early ([12]; 1000 mg/kg bw/d, Total): 7
- Resorptions, Late ([12]; 1000 mg/kg bw/d, Total): 0
- Viable Fetuses ([12]; 1000 mg/kg bw/d, Total): 328
- malformations, fetuses (litters) ([12]; 1000 mg/kg bw/day): 1(1)
- visceral malformations, fetuses (litters) ([12]; 1000 mg/kg bw/day): 1(1)
- females with rales 1 h following dose ([12]; 1000 mg/kg bw/day, GD 8–17): 6
- females with salivation at time of dose ([12]; 1000 mg/kg bw/day, GD 12–16): 4
- mean maternal body weight loss ([12]; 1000 mg/kg bw/day, Gestation Day 8–9): 2 g
- external malformations ([12]; test article-treated groups): no external malformations observed
